As usually defined, the Ki is the dissociation constant of the complex between target and ligand, obtained from inhibition or displacement. A high value points to lower affinity.

The nature of assay [1]: Displacement of [3H]epibatidine from Torpedo californica electroplax (alpha1)2beta1gammadelta nAChR after 90 mins by liquid scintillation counting analysis. Further details: species or system Tetronarce californica. (In general: In a radioligand displacement assay an active substance lowers the binding of a labelled ligand.)
Assay [2] addresses Neuronal acetylcholine receptor; alpha4/beta2 (Rattus norvegicus, UniProt P09483+P12390). Nature of the assay: Displacement of [3H]epibatidine from Sprague-Dawley rat brain alpha4beta2 nAChR after 90 mins by liquid scintillation counting analysis. In outline: (§1)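 Radioligand competition binding gave Ki values, reported as mean ± SEM from 2–10 independent experiments.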
Assay [3] addresses Neuronal acetylcholine receptor subunit alpha-7 (Rattus norvegicus, UniProt Q05941). Nature of the assay: Displacement of [3H]methyllycaconitine from Sprague-Dawley rat brain alpha7 nAChR after 120 mins by liquid scintillation counting analysis. It counts as tissue-based. In outline: as §1
Assay [4] can be described thus: Displacement of [3H]epibatidine from calf adrenal alpha3beta4 nAChR after 90 mins by liquid scintillation counting analysis. Also noted: species or system Bos taurus.

Neuronal acetylcholine receptor; alpha4/beta2, sequence (P09483 whole entry): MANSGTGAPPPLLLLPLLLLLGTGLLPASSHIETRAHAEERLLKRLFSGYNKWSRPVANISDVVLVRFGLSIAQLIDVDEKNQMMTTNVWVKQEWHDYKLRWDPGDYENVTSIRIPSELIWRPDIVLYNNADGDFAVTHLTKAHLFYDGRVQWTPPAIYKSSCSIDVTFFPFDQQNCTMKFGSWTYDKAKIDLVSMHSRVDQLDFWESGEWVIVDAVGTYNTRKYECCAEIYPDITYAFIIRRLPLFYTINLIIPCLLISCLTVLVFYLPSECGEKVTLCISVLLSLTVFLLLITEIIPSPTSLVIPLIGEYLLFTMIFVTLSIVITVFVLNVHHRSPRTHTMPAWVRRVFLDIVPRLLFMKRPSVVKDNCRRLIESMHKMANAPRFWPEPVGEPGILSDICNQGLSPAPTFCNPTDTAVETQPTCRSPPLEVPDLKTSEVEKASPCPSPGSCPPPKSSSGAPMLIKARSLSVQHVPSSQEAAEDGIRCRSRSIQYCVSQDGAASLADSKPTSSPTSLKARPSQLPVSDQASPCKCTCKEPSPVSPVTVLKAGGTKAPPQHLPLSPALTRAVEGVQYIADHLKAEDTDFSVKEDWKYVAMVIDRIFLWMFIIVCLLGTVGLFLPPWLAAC
Neuronal acetylcholine receptor; alpha4/beta2, sequence (P12390 whole entry): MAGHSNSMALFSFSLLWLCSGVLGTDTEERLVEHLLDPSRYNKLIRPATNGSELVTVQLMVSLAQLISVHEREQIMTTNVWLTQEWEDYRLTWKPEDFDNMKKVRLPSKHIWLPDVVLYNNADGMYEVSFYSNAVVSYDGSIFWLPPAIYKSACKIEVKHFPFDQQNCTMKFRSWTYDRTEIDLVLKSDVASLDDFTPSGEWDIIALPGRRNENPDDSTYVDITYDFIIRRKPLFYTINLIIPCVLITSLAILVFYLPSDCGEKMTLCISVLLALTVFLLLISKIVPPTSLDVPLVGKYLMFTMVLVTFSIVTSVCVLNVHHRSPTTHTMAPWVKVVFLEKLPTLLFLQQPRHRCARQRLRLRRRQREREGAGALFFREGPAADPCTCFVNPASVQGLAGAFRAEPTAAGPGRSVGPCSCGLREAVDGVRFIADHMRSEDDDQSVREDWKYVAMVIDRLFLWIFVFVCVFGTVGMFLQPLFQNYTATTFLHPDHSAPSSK
Neuronal acetylcholine receptor subunit alpha-7, sequence (Q05941 whole entry): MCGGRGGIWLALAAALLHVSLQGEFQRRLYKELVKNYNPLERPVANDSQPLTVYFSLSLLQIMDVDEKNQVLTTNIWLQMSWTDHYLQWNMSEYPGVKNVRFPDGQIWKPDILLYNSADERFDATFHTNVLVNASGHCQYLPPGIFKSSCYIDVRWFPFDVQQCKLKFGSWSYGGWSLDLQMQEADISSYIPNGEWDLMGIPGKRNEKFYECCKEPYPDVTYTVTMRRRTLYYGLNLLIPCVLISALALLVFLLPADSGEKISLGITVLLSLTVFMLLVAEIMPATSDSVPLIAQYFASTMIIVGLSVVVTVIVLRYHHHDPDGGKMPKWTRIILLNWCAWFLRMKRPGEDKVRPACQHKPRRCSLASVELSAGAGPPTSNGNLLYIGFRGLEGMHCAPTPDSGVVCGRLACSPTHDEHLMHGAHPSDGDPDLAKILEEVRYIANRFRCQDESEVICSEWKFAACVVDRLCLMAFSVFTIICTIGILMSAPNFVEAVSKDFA

Consider `O=c1c(-c2cccnc2)ccc2n1C[C@@H]1CNC[C@H]2C1`, for which the Ki in assay [1] was more than 5000 nM.
Compound `O=C(c1csc(-c2ccncc2)n1)N1C[C@@H]2CNC[C@@H](C2)C1` gave a Ki in assay [2] of more than 1000 nM.
Turning to `O=C(/C=C/c1cccc(Br)c1)N1C[C@@H]2CNC[C@@H](C2)C1`, the Ki in assay [2] was 24.6 nM; in assay [3], more than 10000 nM.
As to `O=C(C#Cc1cccc(F)c1)N1C[C@@H]2CNC[C@@H](C2)C1`, the Ki in assay [2] was 7.1 nM; in assay [4], more than 1000 nM; in assay [1], more than 5000 nM; in assay [3], more than 1000 nM.
For `COc1cccc(C#CC(=O)N2C[C@@H]3CNC[C@@H](C3)C2)c1`, the Ki is 6.3 nM in assay [2], more than 1000 nM in assay [4], more than 5000 nM in assay [1] and more than 1000 nM in assay [3].
Compound `O=C(c1ccc(-c2ccccc2)cc1)N1C[C@@H]2CNC[C@@H](C2)C1` came in with a Ki in assay [4] of 1090 nM.
As to `O=c1c(-c2ccncc2)ccc2n1C[C@@H]1CNC[C@H]2C1`, the Ki in assay [2] is 3.9 nM; in assay [1], more than 10000 nM; in assay [3], more than 10000 nM.
Take `O=C(C#Cc1cccc2ccccc12)N1C[C@@H]2CNC[C@@H](C2)C1`: the Ki was 46 nM in assay [2], more than 1000 nM in assay [4], more than 5000 nM in assay [1] and more than 1000 nM in assay [3].
`COc1ccccc1C#CC(=O)N1C[C@@H]2CNC[C@@H](C2)C1`: the Ki in assay [2] is 242 nM; in assay [4] it was more than 1000 nM; in assay [1], more than 5000 nM; in assay [3], more than 1000 nM.
As for `O=C(/C=C/c1cccc2ccccc12)N1C[C@@H]2CNC[C@@H](C2)C1`, the Ki in assay [2] was 297 nM; in assay [4] it was more than 5000 nM; in assay [1] it was more than 5000 nM; in assay [3] it was more than 1000 nM.
With `O=C(/C=C/c1ccco1)N1C[C@@H]2CNC[C@@H](C2)C1`, the Ki in assay [2] is 288 nM; in assay [4] it was more than 1000 nM; in assay [1] it was more than 5000 nM; in assay [3], more than 1000 nM.
Regarding `COc1ccccc1/C=C/C(=O)N1C[C@@H]2CNC[C@@H](C2)C1`, the figures for the Ki in assay [2] and in assay [1] were 172 nM and more than 10000 nM, respectively.
`O=C(COc1ccccc1Cl)N1C[C@@H]2CNC[C@@H](C2)C1`: the Ki was 548 nM in assay [2], more than 5000 nM in assay [4], more than 5000 nM in assay [1] and more than 5000 nM in assay [3].
As to `COc1cc(CCC(=O)N2C[C@@H]3CNC[C@@H](C3)C2)cc(OC)c1OC`, the Ki in assay [2] is 233 nM; in assay [4], more than 5000 nM; in assay [3] it was more than 10000 nM.
Turning to `COc1ccc(C#CC(=O)N2C[C@@H]3CNC[C@@H](C3)C2)cc1`, the Ki was 7.8 nM in assay [2], more than 1000 nM in assay [4], more than 5000 nM in assay [1] and more than 1000 nM in assay [3].
Turning to `O=C(/C=C/c1cccc([N+](=O)[O-])c1)N1C[C@@H]2CNC[C@@H](C2)C1`, the Ki in assay [2] was 38.9 nM; in assay [4], more than 1000 nM; in assay [1], more than 10000 nM.
As to `O=C(/C=C/c1cccs1)N1C[C@@H]2CNC[C@@H](C2)C1`, the Ki in assay [2] is 96.9 nM; in assay [4], 2000 nM; in assay [3], more than 10000 nM.
In the case of `O=C(c1ccccc1)N1C[C@@H]2CNC[C@@H](C2)C1`, the Ki in assay [4] is more than 5000 nM; in assay [1], more than 10000 nM.
As for `Cc1ccc(C#CC(=O)N2C[C@@H]3CNC[C@@H](C3)C2)cc1`, the Ki in assay [2] was 10.9 nM; in assay [4], more than 1000 nM; in assay [1] it was more than 5000 nM; in assay [3] it was more than 1000 nM.
Consider `O=C(Cc1c(F)c(F)c(F)c(F)c1F)N1C[C@@H]2CNC[C@@H](C2)C1`, for which the Ki in assay [2] is more than 5000 nM.
As to `O=c1cccc2n1C[C@@H]1CNC[C@H]2C1` [CYTISINICLINE], the Ki in assay [4] was determined as 18 nM; in assay [1], 1300 nM; in assay [3] it was 261 nM.

The record behind these values is ChEMBL document CHEMBL3091445, “The 3,7-diazabicyclo[3.3.1]nonane scaffold for subtype selective nicotinic acetylcholine receptor ligands. Part 2: carboxamide derivatives with different spacer motifs” (Bioorg Med Chem, 2013).
